Measured values: ChEMBL document CHEMBL1138555, “N-acylated and N,N'-diacylated imidazolidine-2-thione derivatives and N,N'-diacylated tetrahydropyrimidine-2(1H)-thione analogues: synthesis and antiproliferative activity” (Eur J Med Chem, 2009)

Tested on: MT4
Test: Antiproliferative activity against human MT4 cells assessed as reduction of growth by MTT assay
Format: functional, cell-based
Procedure, shortened: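 MT-4 lymphoblastoid T cells (ATCC) in RPMI 1640 with 10% FCS, penicillin/streptomycin, checked for mycoplasma. 1 × 10⁴ mock-infected cells per well with serial dilutions from a 100 mM DMSO stock. Incubated 4 days at 37 °C, viable cells counted by MTT. IC50 versus untreated controls by linear regression. Mean of three separate experiments.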

Going from Cc1ccc(C(=O)N2CCN(C=O)C2=S)cc1 to O=CN1CCN(C(=O)c2ccccc2)C1=S, the IC50 falls from 31 µM to 12 µM (2.6-fold).

First: O=C(c1ccc(Cl)cc1)N1CCN(C(=O)c2ccc(Cl)cc2)C1=S
Second: O=C(c1ccc(Cl)cc1)N1CCCN(C(=O)c2ccc(Cl)cc2)C1=S
The IC50 of the first is 3.8-fold lower: 9.9 µM for the first, 38 µM for the second.

Compared with O=C(c1ccccc1Cl)N1CCN(C(=O)c2ccccc2Cl)C1=S, O=C(c1ccccc1Cl)N1CCCN(C(=O)c2ccccc2Cl)C1=S is higher in IC50: 54 µM for the first, > 100 µM for the second.

First: CC(C)(C)C(=O)/C(C#N)=C/N1CCN(C(=O)c2ccco2)C1=S
Second: N#CC(C#N)=CN1CCN(C(=O)c2ccco2)C1=O
The IC50 of the first is lower: 14 µM for the first, > 100 µM for the second.

Compared with CC(C)(C)C(=O)N1CCN(C=O)C1=S, CC(=O)N1CCN(C=O)C1=S is higher in IC50: 43 µM for the first, > 100 µM for the second. The first is the more potent here.

First: CC(C)(C)c1ccc(C(=O)N2CCN(C(=O)c3ccc(C(C)(C)C)cc3)C2=S)cc1
Second: Cc1ccc(C(=O)N2CCN(C(=O)c3ccc(C)cc3)C2=S)cc1
The IC50 of the first is higher: > 100 µM for the first, 35 µM for the second.

First: O=C(c1ccc(Cl)c(Cl)c1)N1CCCN(C(=O)c2ccc(Cl)c(Cl)c2)C1=S
Second: O=C(c1ccc(Cl)cc1Cl)N1CCCN(C(=O)c2ccc(Cl)cc2Cl)C1=S
The IC50 of the first is lower: 72 µM for the first, > 100 µM for the second.

First: COc1cc(C(=O)N2CCCN(C(=O)c3cc(OC)c(OC)c(OC)c3)C2=S)cc(OC)c1OC
Second: O=C(c1cc(Cl)cc(Cl)c1)N1CCCN(C(=O)c2cc(Cl)cc(Cl)c2)C1=S
The IC50 of the first is higher: > 100 µM for the first, 30 µM for the second.

First: O=C(c1ccco1)N1CCCN(C(=O)c2ccco2)C1=S
Second: O=C(c1cccs1)N1CCCN(C(=O)c2cccs2)C1=S
The IC50 of the first is lower: 36 µM for the first, > 100 µM for the second. The first is the more potent here.

Cc1ccc(C(=O)N2CCCN(C(=O)c3ccc(C)cc3)C2=S)cc1 and COc1ccc(C(=O)N2CCN(C(=O)c3ccc(OC)cc3)C2=S)cc1 cannot be ordered by IC50: > 100 µM for the first, > 100 µM for the second.

Going from O=CN1CCN(C(=O)/C=C/c2ccccc2)C1=S to O=C(c1ccccc1)N1CCN(C(=O)c2ccccc2)C1=S, the IC50 falls from > 100 µM to 94 µM. The second is the more potent here.

First: CC(=O)/C(=C/N1CCN(C(=O)c2ccco2)C1=O)C(=O)c1ccccc1
Second: CCOC(=O)/C(=C/N1CCN(C(=O)c2ccco2)C1=O)C(=O)c1ccccc1
The IC50 of the first is higher: > 100 µM for the first, 43 µM for the second.

Going from O=C(c1cccc(Cl)c1)N1CCN(C(=O)c2cccc(Cl)c2)C1=S to O=C(c1cccc([N+](=O)[O-])c1)N1CCN(C(=O)c2cccc([N+](=O)[O-])c2)C1=S, the IC50 rises from 35 µM to > 100 µM.

CC(=O)N1CCN(C(C)=O)C1=S and Cc1ccccc1C(=O)N1CCN(C(=O)c2ccccc2C)C1=S cannot be ordered by IC50: > 100 µM for the first, > 100 µM for the second.

First: O=C(c1ccccc1)N1CCCN(C(=O)c2ccccc2)C1=S
Second: O=C(c1cccc2ccccc12)N1CCN(C(=O)c2cccc3ccccc23)C1=S
The IC50 of the first is higher: > 100 µM for the first, 13 µM for the second.

With O=C(c1ccc(Cl)c([N+](=O)[O-])c1)N1CCN(C(=O)c2ccc(Cl)c([N+](=O)[O-])c2)C1=S the IC50 was 11 µM.
